Consider 20 compounds from ChEMBL document CHEMBL4043311, “Developing Equipotent Teixobactin Analogues against Drug-Resistant Bacteria and Discovering a Hydrophobic Interaction between Lipid II and Teixobactin” (J Med Chem, 2018).

Molecules are shown by their SMILES. Converted amounts (≈) assume the structure as drawn. The source made the active and inactive calls. The rule behind the calls is not given here.

Test [1] has as its system Staphylococcus aureus. The test is described as follows: Antibacterial activity against methicillin-resistant Staphylococcus aureus BAA-1695 after 20 hrs by broth microdilution method. Format: functional. To be noted: BAA-1695, 20 h. A digest of the protocol: (§1)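 Broth microdilution per CLSI in cation-adjusted Mueller-Hinton broth with 0.002% polysorbate 80. Analogues were made up as 10 mg/mL DMSO stocks, then diluted in MHB. Inoculum approx. 5×10^5 cells/mL. Incubated 20 h at 37°C; MIC taken as the lowest concentration with no visible growth. Run three times.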
In general terms: Dilution methods test growth across graded concentrations, often in twofold steps.

Test [2] in a line: Binding affinity to lipid 2 at 1 to 4 nmol after 30 mins by TLC method. A digest of the protocol:
(§2)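 Lipid II or C55-P (1 nmol) incubated with 1, 2, 3 or 4 nmol compound in 50 mM Tris/HCl pH 7.5, 30 min at rt. Extracted twice with pyridinium acetate (6 M, pH 4.2)/butanol (1:2), then washed with butanol-saturated water. Organic phase run on silica TLC in chloroform/methanol/water/ammonia (88:48:10:1) and stained with phosphomolybdic acid; loss of lipid band scored. Done twice.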

For test [3], the system named is Staphylococcus aureus. The test is described as follows: Antibacterial activity against Staphylococcus aureus ATCC 29213 at lipid 2/test compound molar ratio 0.5 preincubated with lipid 2 for 30 mins followed by bacterial inoculation measured after overnight incubation. Format: functional. A digest of the protocol:
(§3)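 Test agent at 4x or 8x its broth MIC mixed with lipid II or C55-P (2x or 0.5x molar excess over compound) in MHII broth with 0.05% tween-80, 30 min at rt; exponential S. aureus ATCC 29213 then added to final OD600 0.001. Overnight at 37 °C; growth judged by eye and plate-reader absorbance. Run two or three times.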

A further test concerns Streptococcus pneumoniae. Nature of the test: Antibacterial activity against Streptococcus pneumoniae D39 after 20 hrs by broth microdilution method. It counts as functional. Conditions: D39, 20 h. A digest of the protocol: (§4)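 CLSI broth microdilution in cation-adjusted Mueller-Hinton broth with 3% lysed horse blood for streptococci and 0.002% polysorbate 80. Compounds taken from 10 mg/mL DMSO stocks and diluted in broth. Inoculum about 5×10^5 cells/mL. After 20 h at 37 °C, MIC read as lowest concentration with no visible growth. Done three times.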

Test [4] deals with Staphylococcus aureus. The test is described as follows: Antibacterial activity against methicillin-sensitive Staphylococcus aureus TH 4806 after 20 hrs by broth microdilution method. It counts as functional. Conditions: TH 4806, 20 h. The procedure, abridged: as §1
Another test deals with Enterococcus faecalis. Nature of the test: Antibacterial activity against […] Enterococcus faecalis ATCC 29212 after 20 hrs by broth microdilution method. Conditions: ATCC 29212, 20 h. Format: functional. The procedure, abridged: as §1
Test [5] in a line: Binding affinity to undecaprenyl-phosphate at 1 to 4 nmol after 30 mins by TLC method. The procedure, abridged: as §2
The test system of another test is Streptococcus pyogenes. Nature of the test: Antibacterial activity against Streptococcus pyogenes ATCC 19615 after 20 hrs by broth microdilution method. Format: functional. To be noted: ATCC 19615, 20 h. A digest of the protocol:
as §4

The subject of test [6] is Staphylococcus aureus. Nature of the test: Antibacterial activity against Staphylococcus aureus ATCC 29213 at lipid 2/test compound molar ratio 2 preincubated with lipid 2 for 30 mins followed by bacterial inoculation measured after overnight incubation. Format: functional. The procedure, abridged: as §3
In test [7] the test system is Staphylococcus aureus. Nature of the test: Antibacterial activity against Staphylococcus aureus ATCC 29213 at undecaprenyl-phosphate/test compound molar ratio 0.5 to 2 preincubated with undecaprenyl-phosphate for 30 mins followed by bacterial inoculation measured after overnight incubation. Format: functional. The procedure, abridged:
as §3

Broadly, the MIC is the lowest concentration that inhibits growth of the organism. For `CC[C@@H](C)[C@@H](NC(=O)[C@@H](CCC(N)=O)NC(=O)[C@H](CO)NC(=O)[C@@H](NC(=O)[C@H](N)Cc1ccc(-c2ccc(C(F)(F)F)cc2)cc1)[C@@H](C)CC)C(=O)N[C@H](C(=O)N[C@@H](CO)C(=O)N[C@H]1C(=O)N[C@@H](C)C(=O)N[C@@H](CCCCN)C(=O)N[C@@H]([C@@H](C)CC)C(=O)O[C@H]1C)[C@@H](C)CC`, in the test with Staphylococcus aureus [1], the MIC worked out at 0.5 µg/mL (≈ 0.371 µM).
Still for that read-out and setting: with `CC[C@@H](C)[C@@H](NC(=O)[C@@H](CCC(N)=O)NC(=O)[C@H](CO)NC(=O)[C@@H](NC(=O)[C@@H](Cc1ccccc1)NC)[C@@H](C)CC)C(=O)N[C@H](C(=O)O)[C@@H](C)CC` the figure was > 32 µg/mL; with `CC[C@@H](C)[C@@H](NC(=O)[C@@H](CCC(N)=O)NC(=O)[C@H](CO)NC(=O)[C@@H](NC(=O)C(Cc1ccccc1)NC)[C@@H](C)CC)C(=O)N[C@H](C(=O)N[C@@H](CO)C(=O)N[C@H]1C(=O)N[C@@H](C)C(=O)N[C@@H](CCCNC(=N)N)C(=O)N[C@@H]([C@@H](C)CC)C(=O)O[C@H]1C)[C@@H](C)CC` (some centres undefined), 2 µg/mL (≈ 1.61 µM).
The same measure, in the same setting: as for `CC[C@@H](C)[C@@H](NC(=O)[C@@H](CCC(N)=O)NC(=O)[C@H](CO)NC(=O)[C@@H](NC(=O)[C@H](N)Cc1ccc(O)cc1)[C@@H](C)CC)C(=O)N[C@H](C(=O)N[C@@H](CO)C(=O)N[C@H]1C(=O)N[C@@H](C)C(=O)N[C@@H](CCCNC(=N)N)C(=O)N[C@@H]([C@@H](C)CC)C(=O)O[C@H]1C)[C@@H](C)CC`, the figure is > 32 µg/mL; as for `CCCc1ccc(-c2ccc(C[C@@H](N)C(=O)N[C@H](C(=O)N[C@@H](CO)C(=O)N[C@H](CCC(N)=O)C(=O)N[C@@H](C(=O)N[C@H](C(=O)N[C@@H](CO)C(=O)N[C@H]3C(=O)N[C@@H](C)C(=O)N[C@@H](CCCCN)C(=O)N[C@@H]([C@@H](C)CC)C(=O)O[C@H]3C)[C@@H](C)CC)[C@H](C)CC)[C@@H](C)CC)cc2)cc1`, 0.5 µg/mL (≈ 0.379 µM).
On the same count and under the same terms, as for `CC[C@@H](C)[C@@H](NC(=O)[C@@H](CCC(N)=O)NC(=O)[C@H](CO)NC(=O)[C@@H](N)[C@@H](C)CC)C(=O)N[C@H](C(=O)N[C@@H](CO)C(=O)N[C@H]1C(=O)N[C@@H](C)C(=O)N[C@@H](CCCNC(=N)N)C(=O)N[C@@H]([C@@H](C)CC)C(=O)O[C@H]1C)[C@@H](C)CC`, the figure is > 32 µg/mL; as for `CC[C@@H](C)[C@@H](NC(=O)[C@@H](CCC(N)=O)NC(=O)[C@H](CO)NC(=O)[C@@H](NC(=O)[C@H](N)Cc1ccc(N)cc1)[C@@H](C)CC)C(=O)N[C@H](C(=O)N[C@@H](CO)C(=O)N[C@H]1C(=O)N[C@@H](C)C(=O)N[C@@H](CCCNC(=N)N)C(=O)N[C@@H]([C@@H](C)CC)C(=O)O[C@H]1C)[C@@H](C)CC`, > 32 µg/mL; as for `CC[C@@H](C)[C@H]1NC(=O)[C@H](CCCNC(=N)N)NC(=O)[C@H](C)NC(=O)[C@H](NC(=O)[C@@H](N)CO)[C@H](C)CC1=O`, > 32 µg/mL.
`CC[C@@H](C)[C@@H](NC(=O)[C@@H](CCCN)NC(=O)[C@H](CO)NC(=O)[C@@H](NC(=O)[C@H](N)Cc1ccc(-c2ccccc2)cc1)[C@@H](C)CC)C(=O)N[C@H](C(=O)N[C@@H](CO)C(=O)N[C@H]1C(=O)N[C@@H](C)C(=O)N[C@@H](CCCCN)C(=O)N[C@@H]([C@@H](C)CC)C(=O)O[C@H]1C)[C@@H](C)CC`: 2 µg/mL (≈ 1.58 µM) was the least that counted as inhibitory against Staphylococcus aureus [1] (MIC).
Regarding `CC[C@@H](C)[C@@H](NC(=O)[C@@H](CCC(N)=O)NC(=O)[C@H](CO)NC(=O)[C@@H](NC(=O)[C@H](N)Cc1ccc(-c2ccc(C)cc2)cc1)[C@@H](C)CC)C(=O)N[C@H](C(=O)N[C@@H](CO)C(=O)N[C@H]1C(=O)N[C@@H](C)C(=O)N[C@@H](CCCCN)C(=O)N[C@@H]([C@@H](C)CC)C(=O)O[C@H]1C)[C@@H](C)CC`, in the test with Staphylococcus aureus [1], the MIC is 0.5 µg/mL (≈ 0.387 µM).
Take `CC[C@@H](C)[C@@H](NC(=O)[C@@H](CCCNC(=N)N)NC(=O)[C@H](CO)NC(=O)[C@@H](NC(=O)[C@H](N)Cc1ccc(-c2ccccc2)cc1)[C@@H](C)CC)C(=O)N[C@H](C(=O)N[C@@H](CO)C(=O)N[C@H]1C(=O)N[C@@H](C)C(=O)N[C@@H](CCCCN)C(=O)N[C@@H]([C@@H](C)CC)C(=O)O[C@H]1C)[C@@H](C)CC`: in the test with Staphylococcus aureus [1], the MIC was found to be 2 µg/mL (≈ 1.53 µM).
Same read-out and setting: with `CC[C@@H](C)[C@@H](NC(=O)[C@@H](CCC(N)=O)NC(=O)[C@H](CO)NC(=O)[C@@H](NC(=O)[C@H](N)Cc1ccc(-c2ccc(-c3ccccc3)cc2)cc1)[C@@H](C)CC)C(=O)N[C@H](C(=O)N[C@@H](CO)C(=O)N[C@H]1C(=O)N[C@@H](C)C(=O)N[C@@H](CCCCN)C(=O)N[C@@H]([C@@H](C)CC)C(=O)O[C@H]1C)[C@@H](C)CC` the figure was 1 µg/mL (≈ 0.738 µM).
On the same count and under the same terms, as for `CC[C@H](C)[C@H](NC(=O)[C@H](N)Cc1ccccc1)C(=O)N[C@@H](COP(=O)(O)O)C(=O)N[C@H](CCC(N)=O)C(=O)N[C@@H](C(=O)N[C@H](C(=O)N[C@@H](CO)C(=O)N[C@H]1C(=O)N[C@@H](C)C(=O)N[C@@H](CCCNC(=N)N)C(=O)N[C@@H]([C@@H](C)CC)C(=O)O[C@H]1C)[C@@H](C)CC)C(C)C`, the figure is > 32 µg/mL; as for `CC[C@@H](C)[C@@H](NC(=O)[C@@H](CCC(N)=O)NC(=O)[C@H](CO)NC(=O)[C@@H](NC(=O)[C@H](N)Cc1ccc(O[C@H]2O[C@@H](CO)[C@@H](O)[C@@H](O)[C@@H]2O)cc1)[C@@H](C)CC)C(=O)N[C@H](C(=O)N[C@@H](CO)C(=O)N[C@H]1C(=O)N[C@@H](C)C(=O)N[C@@H](CCCNC(=N)N)C(=O)N[C@@H]([C@@H](C)CC)C(=O)O[C@H]1C)[C@@H](C)CC`, > 32 µg/mL.
On to `CC[C@@H](C)[C@@H](NC(=O)[C@@H](CCC(N)=O)NC(=O)[C@H](CO)NC(=O)[C@@H](NC(=O)[C@H](N)Cc1ccc(-c2ccccc2)cc1)[C@@H](C)CC)C(=O)N[C@H](C(=O)N[C@@H](CO)C(=O)N[C@H]1C(=O)N[C@@H](C)C(=O)N[C@@H](CCCCN)C(=O)N[C@@H]([C@@H](C)CC)C(=O)N[C@H]1C)[C@@H](C)CC`, for which the outcome (in [2]; with Staphylococcus aureus [3]; with Staphylococcus aureus [7]) was Active. Further, the MIC was < 0.032 µg/mL in the test with Streptococcus pneumoniae; 0.25 µg/mL (≈ 0.196 µM) against Staphylococcus aureus [4]; 0.25 µg/mL (≈ 0.196 µM) in the test with Staphylococcus aureus [1]; 0.5 µg/mL (≈ 0.391 µM) with Enterococcus faecalis; < 0.25 µg/mL in the test with Streptococcus pyogenes. The result (in test [5]; in the test on Staphylococcus aureus [6]) was inactive.
As to `CC[C@@H](C)[C@@H](NC(=O)[C@@H](CCC(N)=O)NC(=O)[C@H](CO)NC(=O)[C@@H](NC(=O)[C@@H](Cc1ccccc1)NC(=O)CN1CCOCC1)[C@@H](C)CC)C(=O)N[C@H](C(=O)N[C@@H](CO)C(=O)N[C@H]1C(=O)N[C@@H](C)C(=O)N[C@@H](CCCNC(=N)N)C(=O)N[C@@H]([C@@H](C)CC)C(=O)O[C@H]1C)[C@@H](C)CC`, the MIC against Staphylococcus aureus [1] is > 32 µg/mL.
Still for that read-out and setting: with `CC[C@@H](C)[C@@H](NC(=O)[C@@H](CCC(N)=O)NC(=O)[C@H](CO)NC(=O)[C@@H](NC(=O)[C@@H](Cc1ccccc1)NC)[C@@H](C)CC)C(=O)N[C@H](C(=O)N[C@@H](CO)C(=O)N[C@H]1C(=O)N[C@@H](C)C(=O)N[C@@H](CCCCN)C(=O)N[C@@H]([C@@H](C)CC)C(=O)O[C@H]1C)[C@@H](C)CC` the figure was 1 µg/mL (≈ 0.822 µM); with `CC[C@@H](C)[C@@H](NC(=O)[C@@H](CCC(N)=O)NC(=O)[C@H](CO)NC(=O)[C@@H](NC(=O)[C@H](N)Cc1ccc(C)cc1)[C@@H](C)CC)C(=O)N[C@H](C(=O)N[C@@H](CO)C(=O)N[C@H]1C(=O)N[C@@H](C)C(=O)N[C@@H](CCCNC(=N)N)C(=O)N[C@@H]([C@@H](C)CC)C(=O)O[C@H]1C)[C@@H](C)CC`, 2 µg/mL (≈ 1.61 µM); with `CC[C@@H](C)[C@@H](NC(=O)[C@@H](CCC(N)=O)NC(=O)[C@H](CO)NC(=O)[C@@H](NC(=O)[C@H](N)Cc1ccc(-c2ccccc2)cc1)[C@@H](C)CC)C(=O)N[C@H](C(=O)N[C@@H](CO)C(=O)N[C@H]1C(=O)N[C@@H](C)C(=O)N[C@@H](CCCNC(=N)N)C(=O)N[C@@H]([C@@H](C)CC)C(=O)O[C@H]1C)[C@@H](C)CC`, 1 µg/mL (≈ 0.765 µM).
Still for that read-out and setting: as for `CC[C@@H](C)[C@@H](NC(=O)[C@@H](CCC(=O)NCCN(C)C)NC(=O)[C@H](CO)NC(=O)[C@@H](NC(=O)[C@H](N)Cc1ccc(-c2ccccc2)cc1)[C@@H](C)CC)C(=O)N[C@H](C(=O)N[C@@H](CO)C(=O)N[C@H]1C(=O)N[C@@H](C)C(=O)N[C@@H](CCCCN)C(=O)N[C@@H]([C@@H](C)CC)C(=O)O[C@H]1C)[C@@H](C)CC`, the figure is 2 µg/mL (≈ 1.48 µM).
